Source: the EternaBench riboswitch data

Test system: MS2 coat protein
Assay: apparent Kd, MS2 coat protein; higher = weaker binding; RNA-MaP array; FMN 200 µM where present
Procedure, shortened: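 In 100 mM Tris-HCl pH 7.5, 80 mM KCl, 4 mM MgCl2, BSA, DTT, yeast tRNA and Tween-20, SNAP-549-labelled MS2 coat protein was titrated from 0.7 or 1.5 nM, doubling to 3 µM, over designs transcribed by stalled E. coli RNA polymerase on Illumina sequencing-chip clusters. This was done first without ligand, then with ligand held constant. After green signal was normalised to red-channel RNA signal and control-cluster median Fmax, the apparent Kd was taken as the median of filtered per-cluster binding-curve fits.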

[1] = designed as: ON switch for flavin mononucleotide, no ligand
[2] = ligand present: flavin mononucleotide, designed as: ON switch for flavin mononucleotide
[3] = designed as: OFF switch for flavin mononucleotide, no ligand
[4] = ligand present: flavin mononucleotide, designed as: OFF switch for flavin mononucleotide

Row | Sequence | apparent Kd [1] [nM] | apparent Kd [2] [nM] | apparent Kd [3] [nM] | apparent Kd [4] [nM]
1 | UCGUACAUUCGAGGAUAUCGGUGAUAAAUAAUACGAGAAGGCGAUUUUAGGCAUAACGCCUUAGACAUGAGGAUCACCCAUGUA | 68.1 | 55.1 |  | 
2 | UCGUGUCAUGUAGGAUAUGACACAGGAAACUGGUCAGAAGGACAUGAGGAUCACCCAUGUAAAAUGUUCAAGAAUAACGCAUGC |  |  | 78.8 | 161
3 | UCUAAGCGAAUCAAGAUGGAUAGAACAUGAGGAUCACCCAUGUAGGAUAUGCUACACAAAGUGUAGCAGAAGGACAAGCUUAGA |  |  | 25.9 | 36.2
4 | UCUCAUAUGCAGGAUAUCCAUGGCGGGCGGAGAGGAGAAGGGCAUACAUGAGGAUCACCCAUGUGUCCCGUGGG |  |  | 27.2 | 41.2
5 | UCUCGAUGUGUAGGAUAUCUGACCACUAUGACAAGAGAAGGGCACAUGAGGAUCACCCAUGUGGAGGACCACUGGUUCAGAUUA |  |  | 40.9 | 51
6 | UCUCGUUUCGCAGGAUAUGCUGGUCGGAAAUAAACCGGCCACAUGAGGAUCACCCAUGUGCCACAGCAGAAGGGUGACACUAGA | 527 | 53.9 |  | 
7 | UCUCUGCGAGGAUAUACGUGCGCGCGCGCGCGCGCGCGCGUACAUGAGGAUCACCCAUGUAGAAGGCGCUCUGC |  |  | 30.8 | 28.2
8 | UCUCUUCUGUAGAAGGCCCAACUUGUGAAGAUAACGAUACUAUAGAAGUAGGGAGGAUAUACAUGAGGAUCACCCAUGUAGGAA |  |  | 8.09 | 15.8
9 | UCUUAUUGCAAGGAUAUGCUUUUUAUUUCUUUUGCAGAAGGUGCAACAUGAGGAUCACCCAUGUUUCCGGGCAU |  |  | 16 | 28
10 | UCUUUCGUUGUGAGGAUAUGCCCAAAUAAAAGCGGGCAGAAGGCACAUGAGGAUCACCCAUGUCCUGCGGUUUU |  |  | 22.8 | 288
11 | UCUUUCUUUGUGAGGAUAUGCCCAAAUAAAAGCGGGCAGAAGGCACAUGAGGAUCACCCAUGUUCUGCGGUUUU |  |  | 54.5 | 486
12 | UGAAAGUGAGGAUAUGGUGAGUAGUGCCUGAGCGCUGCUCACCAGAAGGCACAUGAGGAUCACCCAUGUAAAUG |  |  | 53.4 | 170
13 | UGAAAUCAUGUAGGAUAUGCAUGGCGAAGCUACGCAGAAGGACAUGAGGAUCACCCAUGUGCUAGCUACCGAGUUCGGUGGCAA |  |  | 103 | 215
14 | UGAAAUCAUGUAGGAUAUGCAUGGCGAAGCUACGCAGAAGGACAUGAGGAUCACCCAUGUGCUAGCUACCGGAUACGGUGGCAA |  |  | 99.1 | 230
15 | UGAAAUCAUGUAGGAUAUGCAUGGCGAAGCUACGCAGAAGGACAUGAGGAUCACCCAUGUUAAAGCUACCGGAUACGGUGGCAA |  |  | 192 | 156
16 | UGAAAUCAUGUAGGAUAUGCAUGGCGAAGCUACGCAGAAGGACAUGAGGAUCACCCAUGUUAUAGCUACCCAGUUCGGUGGCAA |  |  | 141 | 118
17 | UGAAUCAAUACAGGAUAUGGUGACGCACAUGAGGAUCACCCAUGUCCGCAGCGUGCUAAGCACGCCCAGAAGGGUAUUGAUCUG | 1010 | 81 |  | 
18 | UGAAUGUAGGAGAAGGAGGACUUCAUGAGGAUCACCCAUGUGUUAGGACUUAGGAUAUUUGACGACAUGAGGAUCACCCAUGUG | 62.5 | 55.7 |  | 
19 | UGACGGAGCUGAGGAUAUACAUGAGGAUCACCCAUGUAAGAUCUCCAGGAAACUGGAGAUCAAAAGUAGAAGGCAGCUCCGUCA |  |  | 15.4 | 23.4
20 | UGACUGAAGCAAGGAUAUUGUAAAGUUAUCGUACAAGAAGGUGCUGUUUAUGUCUCUUUACAUGAGGAUCACCCAUGUUUUUAU | 32.8 | 24.6 |  | 
21 | UGAGAUGUAGUAGGAUAUCAGGUUACAUGAGGAUCACCCAUGUUAGAUUGGUGGAUAGAUGUUGAUGAGAAGGACUUUUGAGUG |  |  | 66.7 | 116
22 | UGAGCAGAAGGAUAUGCGUAAUGGCCGUGAGGCCUAGAUCUACAUGAGGAUCACCCAUGUAGAAGGUCUGUUCU |  |  | 15.3 | 15.2
23 | UGAGCAUGAGGAUAUACAAGGCGUGCCGUAGCACGAGGUCUACAUGAGGAUCACCCAUGUAGAAGGCAUGUUCU |  |  | 16.8 | 36.9
